# Measurements reported in PubChem BioAssay.
# Calls of active or inactive are those of the source.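 Rule for the calls: active = duplicate-averaged activation above buffer control mean plus 5 SD of those controls; inactive = the rest.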
# Assay: thallium flux activation in parental CHO cells, counter-screen for KCNQ1 potentiator project (AID 493006)
# Conditions: parental CHO-K1 cells, FluxOR thallium flux, at 10 µM; active compounds read high
# How it was run: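 Test system: parental CHO-K1 cells, FluxOR dye-loaded / Probe or stimulus: potassium plus thallium depolarizing stimulus, 5x stock 12.5 mM K2SO4, Tl2SO4 / Timing: overnight 37 °C plating, 90 min dye, 20 min dark compound / Measured by: kinetic thallium-flux fluorescence / Read-out: max-minus-min fluorescence over baseline, percent of buffer-to-R-L3 span / Benchmarks: buffer and R-L3 controls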
Structure (SMILES),outcome,activation
Cc1[nH][nH]c(=O)c1C(c1ccc(-c2ccc(Cl)cc2)o1)c1c(C)[nH][nH]c1=O,inactive,
CCn1c(O)c(N=NC2=NC(=O)CS2)c2cc(C)ccc21,,244% (active)
CCn1c2ccccc2c2cc(NC(=O)CNC)ccc21,inactive,
CCOC(=O)c1c(NC(=S)NC)sc2c1CCCC2,,318% (active)
Cc1ccc(/C=N/NC(=O)c2cc3ccccc3cc2O)o1,,482% (active)
CC1=C/C(=N\OS(=O)(=O)c2ccccc2)C=CC1=O,inactive,
CCc1ccc(NC(=O)C(=O)NNC(=O)c2cccs2)cc1,,360% (active)
CS(=O)(=O)c1sc(C(=O)NC(=S)Nc2ccc(OC(F)(F)F)cc2)c2c1C=CCC2,inactive,
CCOC(=O)c1sc(=S)n2c1[nH]c(=O)c1ccc(C(=O)OC)cc12,,383% (active)
CCn1c(=S)[nH]c2sc3c(c2c1=O)CCCCC3,,516% (active)
CCn1cc(CN2CCC(C(=O)Nc3cccc(-c4cccc(Cl)c4)c3)CC2)cn1,inactive,
Oc1c(Cl)cc(Cl)cc1/C=N/c1ncn[nH]1,,232% (active)
CCC1(C)Cc2c(sc3[nH]c(=S)n(Cc4ccccc4)c(=O)c23)CO1 (centres undefined),,294% (active)
Cc1cccc(NC(=S)NC(=O)c2ccc(Br)o2)c1,,204% (active)
